# The source made the active and inactive calls. No cut-off for these calls is given here.
# Legend:
# Staphylococcus aureus [1] = test: Potentiation of ciprofloxacin-induced antibacterial activity in Staphylococcus aureus 1199 assessed as reduction in ciprofloxacin MIC at 0.8 to 50 ug/ml by broth checkerboard microdilution method relative to control; type: functional
# Summary of the method: (§1)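 Broth checkerboard microdilution in cation-adjusted Mueller–Hinton broth. Compounds tested at seven concentrations (50-0.7 μg/mL) against twofold serial dilutions of ciprofloxacin (32-0.06 μg/mL). MEC is the minimum concentration that lowers the ciprofloxacin MIC fourfold. Piperine and SK-20 served as reference EPIs.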
# Staphylococcus aureus [2] = test: Potentiation of ciprofloxacin-induced antibacterial activity in norA-deleted Staphylococcus aureus K1758 assessed as reduction in ciprofloxacin MIC at 0.8 to 50 ug/ml by broth checkerboard microdilution method relative to control; type: functional; summary of the method: as §1
# [3] = biological target: T1, Quinolone resistance protein NorA (Staphylococcus aureus) (UniProt P0A0J7); test: Inhibition of NorA Staphylococcus aureus 1199B assessed as reduction in ethidium bromide efflux at 6.25 to 50 uM measured at 5 mins interval for 30 mins by fluorescence assay relative to control
# T1 sequence (whole entry): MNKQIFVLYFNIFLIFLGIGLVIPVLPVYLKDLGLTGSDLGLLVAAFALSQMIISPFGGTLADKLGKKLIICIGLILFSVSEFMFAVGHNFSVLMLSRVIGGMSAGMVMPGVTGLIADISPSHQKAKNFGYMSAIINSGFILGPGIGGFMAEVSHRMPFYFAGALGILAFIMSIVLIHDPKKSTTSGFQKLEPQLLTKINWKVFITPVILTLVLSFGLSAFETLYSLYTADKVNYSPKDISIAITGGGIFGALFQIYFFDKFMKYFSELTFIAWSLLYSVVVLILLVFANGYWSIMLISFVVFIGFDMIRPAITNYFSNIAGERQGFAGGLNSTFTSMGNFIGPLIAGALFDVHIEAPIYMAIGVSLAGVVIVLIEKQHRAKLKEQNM
# Staphylococcus aureus [4] = test: Growth inhibition of Staphylococcus aureus 1199 at 50 ug/ml by broth microdilution method; type: organism-based
# Staphylococcus aureus [5] = test: Growth inhibition of norA-deleted Staphylococcus aureus K1758 at 50 ug/ml by broth microdilution method; type: organism-based
# Summary of the method: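 MIC determined by broth microdilution in cation-adjusted Mueller–Hinton broth following CLSI guidelines. MIC is the lowest concentration giving no visible growth.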
# [6] = biological target: T1, Quinolone resistance protein NorA (Staphylococcus aureus); test: Inhibition of NorA in Staphylococcus aureus 1199B assessed as […] at 25 uM measured at 5 mins interval for 60 mins by fluorescence assay relative to control; settings: in the assay text read “for 30 mins” for “for 60 mins”
# Summary of the method: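 Ethidium bromide accumulation measured in SA-1199B cells preloaded with ethidium bromide, with compound at 25 μM. Fluorescence gain (excitation 530 nm, emission 600 nm) recorded at 5-min intervals.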
# [7] = biological target: T1, Quinolone resistance protein NorA (Staphylococcus aureus); test: Inhibition of NorA in Staphylococcus aureus 1199B assessed as minimum concentration required to effectively reduce ciprofloxacin MIC by four fold by broth checkerboard microdilution method; summary of the method: as §1
# [8] = biological target: T1, Quinolone resistance protein NorA (Staphylococcus aureus); test: Inhibition of NorA in Staphylococcus aureus 1199B assessed as reduction in ethidium bromide efflux at 50 uM measured over 5 mins interval for 30 mins by fluorescence assay relative to control
# [9] = biological target: T1, Quinolone resistance protein NorA (Staphylococcus aureus); test: Inhibition of NorA in Staphylococcus aureus 1199B assessed as assessed as potentiation of ciprofloxacin-induced antibacterial activity by measuring reduction in ciprofloxacin MIC at 25 to 50 ug/ml by broth checkerboard microdilution method relative to control; summary of the method: as §1
# HepG2 = test: Cytotoxicity against human HepG2 cells assessed as reduction in cell viability at 100 uM after 24 hrs by MTT assay; type: cell-based; settings: hepg2, 24 h
# Summary of the method: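 HepG2 monolayer (1×10^6 cells/well) in high-glucose DMEM exposed to 50 and 100 μM in triplicate for 24 h at 37°C, 5% CO2. MTT added, then formazan absorbance read at 570 nm. Percent cytotoxicity calculated against tamoxifen positive control (10 and 20 µg/mL) and untreated healthy cells.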
# [10] = biological target: T1, Quinolone resistance protein NorA (Staphylococcus aureus); test: Inhibition of NorA in Staphylococcus aureus 1199B assessed as reduction in ethidium bromide efflux at 50 uM measured after 5 mins by fluorescence assay relative to control
# Summary of the method: (§2)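 SA-1199B grown on tryptone soya agar. Ethidium bromide efflux followed by fluorescence (excitation 530 nm, emission 600 nm) over 5 min with compound at 0–50 μM. Run in triplicate. Percent inhibition calculated from mean values against the no-inhibitor control.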
# Staphylococcus aureus [11] = test: Potentiation of ciprofloxacin-induced antibacterial activity in Staphylococcus aureus 1199 assessed as minimum concentration required to effectively reduce ciprofloxacin MIC by four fold by broth checkerboard microdilution method; type: functional; settings: read-out: MEC; summary of the method: as §1
# [12] = biological target: T1, Quinolone resistance protein NorA (Staphylococcus aureus); test: Inhibition of NorA Staphylococcus aureus 1199B assessed as reduction in ethidium bromide efflux at 6.25 to 50 uM measured after 5 mins by fluorescence assay relative to control; summary of the method: as §2
Compound,fold change (FC) (Staphylococcus aureus [1]),fold change (FC) (Staphylococcus aureus [2]),inhibition [3],growth inhibition (GI) (Staphylococcus aureus [4]),growth inhibition (GI) (Staphylococcus aureus [5]),inhibition [6],MEC [7],inhibition [8],fold change (FC) [9],Activity (HepG2),inhibition [10],minimal effective concentration (Staphylococcus aureus [11]),inhibition [12]
COC(=O)[C@H]1[C@H]2C[C@@H]3c4[nH]c5cc(OC)ccc5c4CCN3C[C@H]2C[C@@H](OC(=O)c2cc(OC)c(OC)c(OC)c2)[C@@H]1OC [RESERPINE],2,0,Active,Non-Toxic,Non-Toxic,Active,–,–,–,–,–,–,–
COC(=O)CCCNC(=O)/C=C/C1=C(Cl)c2ccccc2CC1,0,0,–,Non-Toxic,Non-Toxic,–,> 50 µg/mL,–,–,–,–,–,–
COC(=O)CC1(NC(=O)/C=C/C2=C(Cl)c3ccccc3CC2)CCCCC1,0,0,–,Non-Toxic,Non-Toxic,–,> 50 µg/mL,–,–,–,–,–,–
COC(=O)[C@H](Cc1c[nH]c2ccccc12)NC(=O)/C=C/C1=C(Cl)c2ccccc2CC1,4,0,> 80%,Non-Toxic,Non-Toxic,inactive,1.5 µg/mL,83.9%,16,Non-Toxic,–,–,–
COC(=O)CCNC(=O)/C=C/C1=C(Cl)c2ccccc2CC1,0,0,–,Non-Toxic,Non-Toxic,–,25 µg/mL,–,–,–,–,–,–
COC(=O)[C@@H]1CCCN1C(=O)/C=C/C1=C(Cl)c2ccccc2CC1,2,0,–,Non-Toxic,Non-Toxic,–,6.25 µg/mL,–,–,–,80.3%,50 µg/mL,> 80%
COC(=O)[C@H]1CCCN1C(=O)/C=C/C1=C(Cl)c2ccccc2CC1,0,0,–,Toxic,Toxic,–,12.5 µg/mL,–,–,–,52.6%,–,–
COC(=O)CNC(=O)/C=C/C1=C(Cl)c2ccccc2CC1,0,0,–,Non-Toxic,Non-Toxic,–,> 50 µg/mL,–,–,–,–,–,–
COC(=O)[C@@H](NC(=O)/C=C/C1=C(Cl)c2ccccc2CC1)C(C)C,2,0,–,Non-Toxic,Non-Toxic,–,3.12 µg/mL,–,–,–,67.2%,–,67.2%
COC(=O)CC1(NC(=O)/C=C/C2=C(Cl)c3ccccc3CC2)CCC(C(C)(C)C)CC1 (configuration not stated),0,0,–,Non-Toxic,Non-Toxic,–,> 50 µg/mL,–,–,–,–,–,–
COC(=O)[C@H](Cc1ccc(O)cc1)NC(=O)/C=C/C1=C(Cl)c2ccccc2CC1,4,0,> 80%,Non-Toxic,Non-Toxic,Active,1.5 µg/mL,85.2%,16,Non-Toxic,–,–,–
COC(=O)[C@H](C)NC(=O)/C=C/C1=C(Cl)c2ccccc2CC1,0,0,–,Non-Toxic,Non-Toxic,–,25 µg/mL,–,–,–,–,–,–
CCC(/C=C/C(=O)N1CCCCC1)=C\c1ccc2c(c1)OCO2,4,0,–,Non-Toxic,Non-Toxic,–,6.25 µg/mL,68.8%,–,–,–,–,–
COC(=O)[C@H](CC(C)C)NC(=O)/C=C/C1=C(Cl)c2ccccc2CC1,2,0,–,Non-Toxic,Non-Toxic,–,12.5 µg/mL,–,–,–,56.2%,–,–
CC[C@@H](C)[C@H](NC(=O)/C=C/C1=C(Cl)c2ccccc2CC1)C(=O)OC,2,0,–,Non-Toxic,Non-Toxic,–,12.5 µg/mL,–,–,–,58.2%,–,–
COC(=O)C(C)(C)NC(=O)/C=C/C1=C(Cl)c2ccccc2CC1,0,0,–,Non-Toxic,Non-Toxic,–,12.5 µg/mL,–,–,–,41.4%,–,–
COC(=O)[C@H](Cc1ccccc1)NC(=O)/C=C/C1=C(Cl)c2ccccc2CC1,0,0,–,Non-Toxic,Non-Toxic,–,12.5 µg/mL,–,–,–,48%,–,–

# Source: ChEMBL document CHEMBL4308903, “Synthesis of amides from (E)-3-(1-chloro-3,4-dihydronaphthalen-2-yl)acrylic acid and substituted amino acid esters as NorA efflux pump inhibitors of Staphylococcus aureus” (Bioorg Med Chem, 2019)
